# Measured values from ChEMBL document CHEMBL2157880, “Synthesis, antimycobacterial and antibacterial activity of ciprofloxacin derivatives containing a N-substituted benzyl moiety” (2012).
# Test system: Pseudomonas aeruginosa
# Assay: Antibacterial activity against Pseudomonas aeruginosa 10-15 after 18 to 24 hrs by NCCLS method
# Type: functional
# Outline: (§1)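 Standard NCCLS (M100-S11) MIC testing against Gram-positive and Gram-negative strains. Plates were incubated at 35 °C for 18–24 h. The MIC was read as the lowest concentration giving complete inhibition of visible bacterial growth.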
row,SMILES,MIC [µg/mL]
1,COc1ccc(OC)c(CN2CCN(c3cc4c(cc3F)c(=O)c(C(=O)O)cn4C3CC3)CC2)c1,16

# Test system: Staphylococcus epidermidis
# Assay: Antibacterial activity against methicillin-sensitive Staphylococcus epidermidis 10-15 after 18 to 24 hrs by NCCLS method
# Type: functional
# Outline: (§2)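 Incubated at 35 °C for 18–24 h under NCCLS (M100-S11) standards. MIC was read as the lowest concentration giving complete inhibition of visible bacterial growth.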
row,SMILES,MIC [µg/mL]
1,COc1ccc(OC)c(CN2CCN(c3cc4c(cc3F)c(=O)c(C(=O)O)cn4C3CC3)CC2)c1,16

# Test system: Pseudomonas aeruginosa
# Assay: Antibacterial activity against Pseudomonas aeruginosa 10-12 after 18 to 24 hrs by NCCLS method
# Type: functional
# Outline: as §1
row,SMILES,MIC [µg/mL]
1,COc1ccc(OC)c(CN2CCN(c3cc4c(cc3F)c(=O)c(C(=O)O)cn4C3CC3)CC2)c1,8

# Test system: Escherichia coli
# Assay: Antibacterial activity against Escherichia coli 10-3 after 18 to 24 hrs by NCCLS method
# Type: functional
# Outline: as §1
row,SMILES,MIC [µg/mL]
1,COc1ccc(OC)c(CN2CCN(c3cc4c(cc3F)c(=O)c(C(=O)O)cn4C3CC3)CC2)c1,16

# Test system: Klebsiella pneumoniae
# Assay: Antibacterial activity against Klebsiella pneumoniae 10-4 after 18 to 24 hrs by NCCLS method
# Type: functional
# Outline: as §1
row,SMILES,MIC [µg/mL]
1,COc1ccc(OC)c(CN2CCN(c3cc4c(cc3F)c(=O)c(C(=O)O)cn4C3CC3)CC2)c1,> 128

# Test system: Staphylococcus aureus
# Assay: Antibacterial activity against methicillin-resistant Staphylococcus aureus 10-13 after 18 to 24 hrs by NCCLS method
# Type: functional
# Outline: as §2
row,SMILES,MIC [µg/mL]
1,COc1ccc(OC)c(CN2CCN(c3cc4c(cc3F)c(=O)c(C(=O)O)cn4C3CC3)CC2)c1,32

# Test system: Staphylococcus aureus
# Assay: Antibacterial activity against methicillin-sensitive Staphylococcus aureus 10-13 after 18 to 24 hrs by NCCLS method
# Type: functional
# Outline: as §1
row,SMILES,MIC [µg/mL]
1,COc1ccc(OC)c(CN2CCN(c3cc4c(cc3F)c(=O)c(C(=O)O)cn4C3CC3)CC2)c1,0.5

# Test system: Escherichia coli
# Assay: Antibacterial activity against Escherichia coli 10-1 after 18 to 24 hrs by NCCLS method
# Type: functional
# Outline: as §1
row,SMILES,MIC [µg/mL]
1,COc1ccc(OC)c(CN2CCN(c3cc4c(cc3F)c(=O)c(C(=O)O)cn4C3CC3)CC2)c1,> 128

# Test system: Klebsiella pneumoniae
# Assay: Antibacterial activity against extended spectrum beta-lactamases producing Klebsiella pneumoniae 10-3 after 18 to 24 hrs by NCCLS method
# Type: functional
# Outline: as §1
row,SMILES,MIC [µg/mL]
1,COc1ccc(OC)c(CN2CCN(c3cc4c(cc3F)c(=O)c(C(=O)O)cn4C3CC3)CC2)c1,> 128

# Test system: Enterococcus faecalis
# Assay: Antibacterial activity against Enterococcus faecalis 10-5 after 18 to 24 hrs by NCCLS method
# Type: functional
# Outline: as §1
row,SMILES,MIC [µg/mL]
1,COc1ccc(OC)c(CN2CCN(c3cc4c(cc3F)c(=O)c(C(=O)O)cn4C3CC3)CC2)c1,16

# Test system: Klebsiella pneumoniae
# Assay: Antibacterial activity against Klebsiella pneumoniae 10-2 after 18 to 24 hrs by NCCLS method
# Type: functional
# Outline: as §1
row,SMILES,MIC [µg/mL]
1,COc1ccc(OC)c(CN2CCN(c3cc4c(cc3F)c(=O)c(C(=O)O)cn4C3CC3)CC2)c1,> 128

# Test system: Staphylococcus aureus
# Assay: Antibacterial activity against methicillin-resistant Staphylococcus aureus 10-15 after 18 to 24 hrs by NCCLS method
# Type: functional
# Outline: as §2
row,SMILES,MIC [µg/mL]
1,COc1ccc(OC)c(CN2CCN(c3cc4c(cc3F)c(=O)c(C(=O)O)cn4C3CC3)CC2)c1,16

# Test system: Staphylococcus aureus
# Assay: Antibacterial activity against Staphylococcus aureus ATCC 2592 after 18 to 24 hrs by NCCLS method
# Type: functional
# Outline: as §1
row,SMILES,MIC [µg/mL]
1,COc1ccc(OC)c(CN2CCN(c3cc4c(cc3F)c(=O)c(C(=O)O)cn4C3CC3)CC2)c1,0.5

# Test system: Escherichia coli
# Assay: Antibacterial activity against Escherichia coli ATCC 25922 after 18 to 24 hrs by NCCLS method
# Type: functional
# Outline: as §1
row,SMILES,MIC [µg/mL]
1,COc1ccc(OC)c(CN2CCN(c3cc4c(cc3F)c(=O)c(C(=O)O)cn4C3CC3)CC2)c1,1

# Test system: Enterococcus faecium
# Assay: Antibacterial activity against Enterococcus faecium 10-9 after 18 to 24 hrs by NCCLS method
# Type: functional
# Outline: as §1
row,SMILES,MIC [µg/mL]
1,COc1ccc(OC)c(CN2CCN(c3cc4c(cc3F)c(=O)c(C(=O)O)cn4C3CC3)CC2)c1,16

# Test system: Pseudomonas aeruginosa
# Assay: Antibacterial activity against Pseudomonas aeruginosa 10-9 after 18 to 24 hrs by NCCLS method
# Type: functional
# Outline: as §1
row,SMILES,MIC [µg/mL]
1,COc1ccc(OC)c(CN2CCN(c3cc4c(cc3F)c(=O)c(C(=O)O)cn4C3CC3)CC2)c1,16

# Test system: Streptococcus pneumoniae
# Assay: Antibacterial activity against Streptococcus pneumoniae 10-6 after 18 to 24 hrs by NCCLS method
# Type: functional
# Outline: as §1
row,SMILES,MIC [µg/mL]
1,COc1ccc(OC)c(CN2CCN(c3cc4c(cc3F)c(=O)c(C(=O)O)cn4C3CC3)CC2)c1,64

# Test system: Streptococcus pneumoniae
# Assay: Antibacterial activity against Streptococcus pneumoniae 10-1 after 18 to 24 hrs by NCCLS method
# Type: functional
# Outline: as §1
row,SMILES,MIC [µg/mL]
1,COc1ccc(OC)c(CN2CCN(c3cc4c(cc3F)c(=O)c(C(=O)O)cn4C3CC3)CC2)c1,8

# Test system: Enterococcus faecium
# Assay: Antibacterial activity against Enterococcus faecium 10-6 after 18 to 24 hrs by NCCLS method
# Type: functional
# Outline: as §1
row,SMILES,MIC [µg/mL]
1,COc1ccc(OC)c(CN2CCN(c3cc4c(cc3F)c(=O)c(C(=O)O)cn4C3CC3)CC2)c1,16
